# Laboratory results published in ChEMBL document CHEMBL1132709, “Novel cyclopropapyrroloindole derivative (AT-3510) bearing methoxycarbonyl and trifluoromethyl groups” (J Med Chem, 1999).
# Legend:
# Mus musculus [1] = test: In vivo antitumor activity (0.584 mg/kg) is the measure of tumor growth inhibition of human tumor xenograft NUGC-3 (stomach) implanted sc in mice.; type: functional
# How it was run: (§1)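 Tumor fragments (2–3 mm3) implanted sc into female BALB/cA Jcl-nu mice on day 0. A single iv dose was given once tumor volume reached about 100 mm3. Read-out is percentage of maximum tumor growth inhibition versus the untreated group.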
# Mus musculus [2] = test: In vivo antitumor activity (0.584 mg/kg) is the measure of tumor growth inhibition of human tumor xenograft HCT116 (colon) implanted sc in mice.; type: functional; how it was run: as §1
# Mus musculus [3] = test: In vivo antitumor activity (0.584 mg/kg) is the measure of tumor growth inhibition of human tumor xenograft DLD-1 (colon) implanted sc in mice.; type: functional; how it was run: as §1
# Mus musculus [4] = test: In vivo antitumor activity (0.584 mg/kg) is the measure of tumor growth inhibition of human tumor xenograft WiDr (colon) implanted sc in mice.; type: functional; how it was run: as §1
# P338 = test: In vitro concentration required to inhibit the growth of […] murine leukemia cells by 50%; type: functional, cell-based; details: Mus musculus
# Mus musculus [5] = test: In vivo antitumor activity is the measure of tumor growth inhibition of Colon 26 murine […] cells.; type: functional
# How it was run: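 Colon 26 cells (10^6/mouse) inoculated sc into male CDF1 mice on day 0; single iv dose on day 7. Tumor growth inhibition expressed as percentage versus untreated group.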
# Mus musculus [6] = test: In vivo concentration required to inhibit the Colon 26 murine […] cell growth by 50%; type: functional
# [7] = Ratio between max dose within 10% body weight loss and tumor growth inhibition; type: functional
# How it was run: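 Ratio of maximum dose within 10% body weight loss to the dose giving 50% tumor growth inhibition, in sc Colon 26-bearing mice dosed iv.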
# HeLa = test: Concentration required to inhibit the growth of HeLaS3 human uterine cervix carcinoma cells by 50%; type: functional, cell-based
# Mus musculus [8] = test: In vivo antitumor activity (0.5 mg/Kg) is the measure of tumor growth inhibition of colon 26 murine […] cells.; type: functional
# How it was run: (§2)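 Colon 26 cells (10^6/mouse) inoculated sc into male CDF1 mice on day 0; drug given iv on day 7. Read-out is percentage tumor growth inhibition versus the untreated group.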
# Mus musculus [9] = test: In vivo antitumor activity (0.25 mg/Kg) is the measure of increase in life span of mice bearing P388 murine leukemia cells; 2/2 cured mice (>60-day survivors); type: functional, organism-based
# Mus musculus [10] = test: In vivo antitumor activity (0.25 mg/Kg) is the measure of tumor growth inhibition of colon 26 murine […] cells.; type: functional; how it was run: as §2
# Mus musculus [11] = test: In vivo antitumor activity (0.125 mg/Kg) is the measure of tumor growth inhibition of colon 26 murine […] cells.; type: functional; how it was run: as §2
# Mus musculus [12] = test: In vivo antitumor activity (9.81 mg/kg) is the measure of tumor growth inhibition of human tumor xenograft HCT116 (colon) implanted sc in mice.; type: functional, organism-based; how it was run: as §1
# Mus musculus [13] = test: In vivo antitumor activity (9.81 mg/kg) is the measure of tumor growth inhibition of human tumor xenograft NUGC-3 (stomach) implanted sc in mice.; type: functional, organism-based; how it was run: as §1
# Mus musculus [14] = test: In vivo antitumor activity (9.81 mg/kg) is the measure of tumor growth inhibition of human tumor xenograft DLD-1 (colon) implanted sc in mice.; type: functional, organism-based; how it was run: as §1
# Mus musculus [15] = test: In vivo antitumor activity (9.81 mg/kg) is the measure of tumor growth inhibition of human tumor xenograft WiDr (colon) implanted sc in mice.; type: functional, organism-based; how it was run: as §1
compound,measurement,setting,value
CCN(CC)c1ccc2cc(C(=O)Nc3ccc4[nH]c(C(=O)N5C[C@@H](CCl)c6c5cc(OC(=O)Nc5ccccc5)c5[nH]cc(C)c65)cc4c3)oc2c1 [CARZELESIN],TGI,Mus musculus [1],98%
same,TGI,Mus musculus [2],82%
same,TGI,Mus musculus [3],79%
same,TGI,Mus musculus [4],56%
COC(=O)c1c(C)[nH]c2c1[C@@]13C[C@@H]1CN(C(=O)c1cc4cc(OC)c(OC)c(OC)c4[nH]1)C3=CC2=O (racemic),IC50,P338,0.34 ng/mL
COC(=O)c1c(C(F)(F)F)[nH]c2c1[C@@]13C[C@@H]1CN(C(=O)c1cc4cc(OC)ccc4[nH]1)C3=CC2=O (racemic),IC50,P338,0.23 ng/mL
COC(=O)c1c(C(F)(F)F)[nH]c2c(OC(=O)N3CCN(C)CC3)cc3c(c12)[C@H](CCl)CN3C(=O)c1cc2cc(NC(=O)c3cc4cc(OC)c(OC)c(OC)c4o3)ccc2[nH]1,TGI,Mus musculus [5],90%
same,TGI50,Mus musculus [6],0.0533 mg/kg
same,Ratio,[7],4.5
COC(=O)c1[nH]c2c(c1C(=O)OC)[C@@]13C[C@@H]1CN(C(=O)c1cc4cc(NC(=O)c5cc6ccccc6[nH]5)ccc4[nH]1)C3=CC2=O (racemic),IC50,P338,0.31 ng/mL
COC(=O)c1c(C(F)(F)F)[nH]c2c(O)cc3c(c12)[C@H](CCl)CN3C(=O)c1cc2cc(NC(=O)c3cc4ccc(OC)cc4o3)ccc2[nH]1 (racemic),IC50,HeLa,0.12 ng/mL
same,TGI,Mus musculus [8],94%
COC(=O)c1c(C(F)(F)F)[nH]c2c1[C@@]13C[C@@H]1CN(C(=O)c1cc4cc(NC(=O)c5cc6ccccc6[nH]5)ccc4[nH]1)C3=CC2=O (racemic),ILS,Mus musculus [9],2/2 cured mice (>60-day survivors)
same,IC50,P338,0.86 ng/mL
COC(=O)c1c(C(F)(F)F)[nH]c2c(OC(=O)N3CCN(C)CC3)cc3c(c12)[C@H](CCl)CN3C(=O)c1cc2cc(NC(=O)c3cc4ccc(OC)cc4o3)ccc2[nH]1,TGI,Mus musculus [5],89%
same,TGI50,Mus musculus [6],0.108 mg/kg
same,Ratio,[7],4.6
COC(=O)c1c(C(F)(F)F)[nH]c2c(O)cc3c(c12)[C@H](CCl)CN3C(=O)c1cc2cc(NC(=O)c3cc4c(OC)cccc4o3)ccc2[nH]1 (racemic),IC50,HeLa,0.87 ng/mL
same,TGI,Mus musculus [8],83%
COC(=O)c1c(C(F)(F)F)[nH]c2c1[C@@]13C[C@@H]1CN(C(=O)c1cc4cc(OC)c(OC)c(OC)c4[nH]1)C3=CC2=O (racemic),IC50,P338,0.24 ng/mL
COC(=O)c1c(C(F)(F)F)[nH]c2c(OC(=O)N3CCN(C)CC3)cc3c(c12)[C@H](CCl)CN3C(=O)c1cc2cc(NC(=O)c3cc4c(OC)c(OC)c(OC)cc4cn3)ccc2[nH]1,TGI,Mus musculus [5],89%
same,TGI50,Mus musculus [6],0.13 mg/kg
same,Ratio,[7],3.9
COC(=O)c1c(C(F)(F)F)[nH]c2c(O)cc3c(c12)[C@H](CCl)CN3C(=O)c1cc2cc(NC(=O)c3cnc4ccccc4c3)ccc2[nH]1 (racemic),IC50,HeLa,1.5 ng/mL
same,TGI,Mus musculus [8],84%
COC(=O)c1c(C(F)(F)F)[nH]c2c(OC(=O)N3CCN(C)CC3)cc3c(c12)[C@H](CBr)CN3C(=O)c1cc2cc(OC)c(OC)c(OC)c2[nH]1,Ratio,[7],11.7
COC(=O)c1c(C(F)(F)F)[nH]c2c(O)cc3c(c12)[C@H](CCl)CN3C(=O)c1cc2cc(NC(=O)c3cc4ccccc4o3)ccc2[nH]1 (racemic),IC50,HeLa,0.53 ng/mL
same,TGI,Mus musculus [8],85%
COC(=O)c1c(C(F)(F)F)[nH]c2c(O)cc3c(c12)[C@H](CCl)CN3C(=O)c1cc2cc(OC)c(OC)c(OC)c2[nH]1 (racemic),IC50,HeLa,0.25 ng/mL
COC(=O)c1c(C(F)(F)F)[nH]c2c(O)cc3c(c12)[C@H](CCl)CN3C(=O)c1cc2cc(NC(=O)c3cc4cc(OC)ccc4o3)ccc2[nH]1 (racemic),IC50,HeLa,0.064 ng/mL
same,TGI,Mus musculus [8],94%
COC(=O)c1c(C(F)(F)F)[nH]c2c(O)cc3c(c12)[C@H](CCl)CN3C(=O)c1cc2cc(NC(=O)c3cc4c(OC)c(OC)c(OC)cc4[nH]3)ccc2[nH]1,IC50,HeLa,0.94 ng/mL
same,TGI,Mus musculus [8],95%
COC(=O)c1c(C(F)(F)F)[nH]c2c(OC(=O)N3CCN(C)CC3)cc3c(c12)[C@H](CCl)CN3C(=O)c1cc2cc(NC(=O)c3cc4cc(OC)ccc4o3)ccc2[nH]1.Cl,TGI,Mus musculus [5],86%
same,TGI50,Mus musculus [6],0.148 mg/kg
same,Ratio,[7],6.8
COC(=O)c1c(C(F)(F)F)[nH]c2c(O)cc3c(c12)[C@H](CCl)CN3C(=O)c1cc2cc(NC(=O)c3cc4cccc(OC)c4o3)ccc2[nH]1 (racemic),IC50,HeLa,0.51 ng/mL
same,TGI,Mus musculus [8],96%
COC(=O)c1c(C(F)(F)F)[nH]c2c1[C@@]13C[C@@H]1CN(C(=O)c1cc4cc(NC(=O)c5cc6ccccc6o5)ccc4[nH]1)C3=CC2=O,Ratio,[7],4.3
COC(=O)c1c(C(F)(F)F)[nH]c2c(O)cc3c(c12)[C@H](CCl)CN3C(=O)c1cc2cc(NC(=O)c3cc4ccc(OC)cc4cn3)ccc2[nH]1,IC50,HeLa,0.11 ng/mL
same,TGI,Mus musculus [10],82%
COC(=O)c1c(C(F)(F)F)[nH]c2c1[C@@]13C[C@@H]1CN(C(=O)c1cc4cc(NC(=O)c5cc6ccccc6o5)ccc4[nH]1)C3=CC2=O (racemic) [listing 1 of 2 here],IC50,P338,0.53 ng/mL
COC(=O)c1c(C(F)(F)F)[nH]c2c(O)cc3c(c12)[C@H](CCl)CN3C(=O)c1cc2cc(NC(=O)c3cc4cc(OC)ccc4cn3)ccc2[nH]1 (racemic),IC50,HeLa,0.18 ng/mL
same,TGI,Mus musculus [10],90%
COC(=O)c1[nH]c2c(c1C(=O)OC)[C@@]13C[C@@H]1CN(C(=O)c1cc4cc(NC(=O)c5cc6ccccc6o5)ccc4[nH]1)C3=CC2=O (racemic),IC50,P338,0.66 ng/mL
COC(=O)c1c(C(F)(F)F)[nH]c2c(O)cc3c(c12)[C@H](CCl)CN3C(=O)c1cc2cc(NC(=O)c3cc4cccc(OC)c4cn3)ccc2[nH]1 (racemic),IC50,HeLa,0.51 ng/mL
same,TGI,Mus musculus [10],90%
COC(=O)c1c(C(F)(F)F)[nH]c2c(O)cc3c(c12)[C@H](CCl)CN3C(=O)c1cc2cc(NC(=O)c3cc4c(OC)cccc4cn3)ccc2[nH]1 (racemic),IC50,HeLa,0.2 ng/mL
same,TGI,Mus musculus [11],67%
CISPLATIN,TGI,Mus musculus [12],34%
same,TGI,Mus musculus [13],87%
same,TGI,Mus musculus [14],25%
same,TGI,Mus musculus [15],44%
COC(=O)c1c(C(F)(F)F)[nH]c2c(O)cc3c(c12)[C@H](CCl)CN3C(=O)c1cc2cc(NC(=O)c3cc4cc(OC)c(OC)c(OC)c4o3)ccc2[nH]1 (racemic),IC50,HeLa,0.17 ng/mL
same,TGI,Mus musculus [11],74%
COC(=O)c1c(C(F)(F)F)[nH]c2c1[C@@]13C[C@@H]1CN(C(=O)c1cc4cc(NC(=O)c5cc6ccccc6o5)ccc4[nH]1)C3=CC2=O (racemic) [listing 2 of 2 here],ILS,Mus musculus [9],2/2 cured mice (>60-day survivors)
COC(=O)c1c(C(F)(F)F)[nH]c2c(O)cc3c(c12)[C@H](CCl)CN3C(=O)c1cc2cc(NC(=O)c3cc4cc(OC)c(OC)c(OC)c4[nH]3)ccc2[nH]1 (racemic),IC50,HeLa,0.2 ng/mL
same,TGI,Mus musculus [10],83%
COC(=O)c1c(C(F)(F)F)[nH]c2c(O)cc3c(c12)[C@H](CCl)CN3C(=O)c1cc2cc(NC(=O)c3cc4ccccc4cn3)ccc2[nH]1 (racemic),IC50,HeLa,0.24 ng/mL
same,TGI,Mus musculus [10],82%
COC(=O)c1c(C(F)(F)F)[nH]c2c(O)cc3c(c12)[C@H](CCl)CN3C(=O)c1cc2cc(NC(=O)c3ccc4ccccc4c3)ccc2[nH]1 (racemic),IC50,HeLa,0.22 ng/mL
same,TGI,Mus musculus [8],84%
COC(=O)c1c(C(F)(F)F)[nH]c2c(O)cc3c(c12)[C@H](CCl)CN3C(=O)c1cc2cc(OC)c(OC)c(OC)c2o1 (racemic),IC50,HeLa,0.12 ng/mL
same,TGI,Mus musculus [8],75%
COC(=O)c1c(C(F)(F)F)[nH]c2c(O)cc3c(c12)[C@H](CCl)CN3C(=O)c1cc2c(OC)c(OC)c(OC)cc2[nH]1 (racemic),IC50,HeLa,32 ng/mL
